The values that follow come from ChEMBL document CHEMBL2311473, “Characterization of antimicrobial, cytotoxic, and antiendotoxin properties of short peptides with different hydrophobic amino acids at "a" and "d" positions of a heptad repeat sequence” (J Med Chem, 2013).

As a reminder, the MIC is the lowest concentration found to suppress growth. Broadly, the inhibition is the share of the control response that was lost under treatment.

Data set [1] has as its system Lipopolysaccharide (LPS). The experiment in a line: Binding affinity to LPS assessed as increase in helical structure at 36 uM by circular dichroism analysis. The gist of the method: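 CD spectra of peptides (36 μM) recorded alone and with LPS at 3.8 and 6.25 μM.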
On the technique in general: CD spectra are sensitive to the conformation of chiral molecules.

A further data set concerns Candida albicans. The experiment in a line: Antifungal activity against Candida albicans after 48 hrs by NCCLS microbroth dilution method. It counts as functional. The essentials: (§1)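 Microbroth dilution in MOPS-buffered RPMI 1640 following NCCLS guidelines. Inoculum 1−5 × 10^3 cells/mL, peptide range 50−0.36 (mass/mL). Plates held in a moist chamber at 35 °C and A492 read after 48 h (Candida spp.), 72 h (A. fumigatus, S. schenckii, C. neoformans) or 96 h (T. mentagrophytes). MIC taken as 90% growth inhibition versus growth control.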
A general note: In broth dilution the organism is exposed to a series of concentrations in liquid medium.

Data set [2] has as its system Escherichia coli. The data set can be described thus: Bactericidal activity against Escherichia coli ATCC 10536 assessed as induction of membrane damage at 5 uM after 30 mins by propidium iodide staining-based flow cytometric analysis. It counts as functional, organism-based. The essentials: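 Mid-log E. coli incubated with peptide (~5.0 μM) 30 min at 37 °C with shaking. Cells washed twice in PBS, stained with propidium iodide 30 min at 4 °C, washed and resuspended. 10000 events per sample by flow cytometry, compared with peptide-free control.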

Data set [3] can be described thus: Binding affinity to PC/Chol lipid vesicles assessed as decrease in acrylamide-induced tryptophan fluorescence quenching at 1 uM. Type of data set: physicochemical. The essentials:
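Acrylamide quencher added in aliquots from 3.0 M stock to peptide with PC/Chol (8:1) or PE/PG (7:3) SUVs, peptide/lipid 1:100. Trp excited at 295 nm. Values corrected for dilution and vesicle-blank scatter, then fitted to Stern–Volmer F0/F = 1 + KSV[Q].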

The test system of data set [4] is Lipopolysaccharide (LPS). The data set can be described thus: Binding affinity to LPS assessed as inhibition of LPS-induced LAL enzyme activation at 18 uM after 30 mins by spectrophotometric analysis. The gist of the method: (§2)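 Chromogenic limulus amoebocyte lysate endotoxin kit. Peptide binding to LPS estimated from inhibition of LPS-induced LAL enzyme activation, i.e. reduced substrate colour, and reported as percentage LPS binding.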

The nature of data set [5]: Cytotoxicity against human RBC assessed as hemolysis at 60 uM. Type of data set: cell-based, Erythrocyte. As to conditions: red blood cells (RBC), read-out: Activity. The essentials: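 hRBCs in PBS exposed to peptide. Hemoglobin release read as supernatant absorbance at 540 nm. Hemolysis % = (Asample − Ablank)/(Atriton − Ablank) × 100, with PBS blank and 0.2% Triton X-100 (final) as 100% reference.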

Data set [6] in a line: Binding affinity to PE/PG lipid vesicles assessed as induction of large blue shift at 1 uM by fluorescence assay. Type of data set: physicochemical.
Data set [7] is described as follows: Induction of dissipation of diffusion potential in PE/PG lipid vesicles by fluorescence assay. Type of data set: physicochemical. The essentials:
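SUVs of PC/Chol (8:1 w/w) or PE/PG (7:3 w/w) treated with peptide. Dissipation of diffusion potential taken as percentage fluorescence recovery ~5 min after peptide addition, with valinomycin used for reference levels. Plotted against peptide/lipid molar ratio.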

The subject of data set [8] is Escherichia coli. The data set can be described thus: Drug uptake in Escherichia coli ATCC 10536 assessed as membrane localization at 3 uM after 30 mins by confocal microscopic analysis. Type of data set: ADME, organism-based. As to conditions: in vivo, 0.5 h. The essentials:
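E. coli (~10^6 CFU/mL) in LB incubated with fluorescent-labeled peptide (~3.0 μM) for half an hour. Cells centrifuged, washed and imaged by confocal microscopy (DIC and fluorescence).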

The test system of a further data set is Sporothrix schenckii. The experiment in a line: Antifungal activity against Sporothrix schenckii after 72 hrs by NCCLS microbroth dilution method. It counts as functional. The essentials:
as §1

The test system of another data set is Candida parapsilosis. The experiment in a line: Antifungal activity against Candida parapsilosis ATCC 22019 after 48 hrs by NCCLS microbroth dilution method. It counts as functional. The conditions noted are these: Lodderomyces parapsilosis, ATCC 22019, 48 h. The gist of the method:
as §1

In data set [9] the test system is RAW264.7. The data set can be described thus: Antiinflammatory activity in mouse RAW264.7 cells assessed as inhibition of LPS-induced NO production at 6 uM by Griess method. Type of data set: functional. Also noted: scale not given: the % may be the effect or the level left. The gist of the method:
(§3)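 RAW 264.7 cells plated at 5 × 10^5/well and exposed to LPS (E. coli 0111:B4, 1 μg/mL) together with peptide at varying doses. Cells with and without LPS served as maximum and basal NO controls. Nitrite in the supernatant measured by Griess reagent at 548 nm against a sodium nitrite standard curve, and percent inhibition of NO calculated.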

Data set [10] concerns Lipopolysaccharide (LPS). The data set can be described thus: Binding affinity to LPS assessed as inhibition of LPS-induced LAL enzyme activation at 4.5 uM after 30 mins by spectrophotometric analysis. The gist of the method:
as §2

Data set [11] concerns RAW264.7. The data set can be described thus: Antiinflammatory activity in mouse RAW264.7 cells assessed as inhibition of LPS-induced NO production at 3 uM by Griess method. More on the design: scale not given: the % may be the effect or the level left. It counts as functional. The essentials: as §3
On the technique in general: Nitrite, measured by Griess reagent, commonly stands in for NO production.

The nature of data set [12]: Binding affinity to PE/PG lipid vesicles assessed as increase in helical structure at 36 uM by circular dichroism analysis. Type of data set: physicochemical. The essentials:
(§4)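 Peptides (~36 μM) with ~500 μM PC/Chol (8:1 w/w) or PE/PG (7:3 w/w) vesicles. CD spectra 250–190 nm at ~30 °C in 0.2 cm cuvette; 4–6 scans averaged at 20 nm/min, 0.5 nm interval.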

The nature of data set [13]: Binding affinity to PC/Chol lipid vesicles assessed as increase in helical structure at 36 uM by circular dichroism analysis. It counts as physicochemical. The essentials:
as §4

Each structure is given as a SMILES string. In brackets after ≈: the same amount, converted by molar mass. Activity calls are given as the source filed them. The calls are words filed in the database; no cut-off is given here. Some results are limits rather than exact numbers.

On to `C[C@H](N)C(=O)O` [ALANINE], for which the outcome in the data set on Lipopolysaccharide (LPS) [1] and in the data set with Escherichia coli [2] was Active. Moreover, the MIC against Candida albicans was above 25 µM; against Sporothrix schenckii it was 25 µM (≈ 2.23 µg/mL); against Candida parapsilosis, 25 µM (≈ 2.23 µg/mL). For the same compound, the Activity entry in data set [3] is given as “Not Active”; in [6] it was “Active”; in [7] it was “Active”; with RAW264.7 [9], 13%. The inhibition in the data set on Lipopolysaccharide (LPS) [4] came to 10%; with Lipopolysaccharide (LPS) [10], 3%. In data set [5], the hemolysis at 60 µM is 1%. Further, in the data set on Escherichia coli [8], the Drug uptake result is given as “Active”.

As for `CC(C)C[C@H](N)C(=O)O` [LEUCINE], the outcome in the data set with Lipopolysaccharide (LPS) [1] and in the data set on Escherichia coli [2] was Active. Moreover, the MIC against Candida albicans was 3.1 µM (≈ 0.407 µg/mL); with Sporothrix schenckii, 1.56 µM (≈ 0.205 µg/mL); in the data set on Candida parapsilosis it was 3 µM (≈ 0.394 µg/mL). The Activity entry is “Active” in [3]; “Active” in [6]; “Active” in data set [7]; 90% in the data set with RAW264.7 [11]; “Active” in data set [12]; “Active” in [13]. Besides, in the data set on Lipopolysaccharide (LPS) [4], the inhibition entry was “Active”. Besides, in [5], the hemolysis at 60 µM came to 80%. Moreover, the Drug uptake result with Escherichia coli [8] is reported as “Active”. For the same compound, in the data set on Lipopolysaccharide (LPS) [10], the inhibition is 72%.

With `CC(C)[C@H](N)C(=O)O` [VALINE], the outcome with Lipopolysaccharide (LPS) [1] and in the data set on Escherichia coli [2] was Active. For the same compound, the MIC is 9.6 µM (≈ 1.12 µg/mL) in the data set on Candida albicans, 6 µM (≈ 0.703 µg/mL) with Sporothrix schenckii and 1.5 µM (≈ 0.176 µg/mL) against Candida parapsilosis. The Activity entry is “Not Active” in [3]; “Active” in data set [6]; “Active” in data set [7]; “Active” in data set [12]; 50% in the data set on RAW264.7 [9]. The inhibition with Lipopolysaccharide (LPS) [4] amounted to 29%; with Lipopolysaccharide (LPS) [10], 8%. Further, the hemolysis at 60 µM in data set [5] is 10%. Also, in the data set with Escherichia coli [8], the Drug uptake result is listed as “Active”.
